# Measured values published in ChEMBL document CHEMBL4513216, “Probing the Open Global Health Chemical Diversity Library for Multistage-Active Starting Points for Next-Generation Antimalarials” (ACS Infect Dis, 2020).
# Assay: Toxicity liver stage against HepG2, at 10uM
# Type: cell-based
# Design: test concentration 10 uM, cell line HepG2-A16-CD81EGFP
# Conditions: human, HepG2-A16-CD81EGFP cells; read-out: INHIBITION
# In short: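 Uninfected HepG2-A16-CD81EGFP cells, 3 × 10^3 per well, 1536-well, plated on prespotted compound at 10 μM final, parasite-free screening media added to match infected plates; puromycin 10 μM positive, DMSO 0.5% negative; run in parallel with 48 h PbLuc assay at 37 °C, 5% CO2; viability by CellTiter-Glo luminescence, normalized to controls.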
row,Structure (SMILES),cytotoxicity at 10 µM
1,Cn1c2ccccc2c2ncn(CCN3CCOCC3)c(=O)c21,15.7%
2,Cc1c(CNCc2nn(-c3ccccc3)c3c2CCC3)cc(C#N)n1C,13.3%
3,CCOC(=O)CNC(=O)NCc1cc(C)n(-c2ccccc2OC)c1C,13.3%
4,CN(CCC(O)c1ccccc1)Cc1nc(-c2ccccc2)no1 (configuration not stated),7.86%
5,CC(=O)NC1CCCc2c1[nH]c1ccc(F)cc21 (configuration not stated),-4.41%
6,CCN1C[C@H]2CCN(C(=O)c3cc[nH]n3)CC[C@H]2S1(=O)=O,12.2%
7,O=C(O)C1CCCN(C(=O)CCn2ccc3c(Cl)cccc32)C1 (configuration not stated),11%
8,CC(C)n1[nH]c(=O)c2c1NC(=O)CSC2C1CCCCC1 (configuration not stated),-4.56%
9,CC(=O)Nc1nc(-c2ccc(F)cc2)c[nH]1,2.41%
10,O=C(NCCN1CCOCC1)c1ccc(-n2ccc3ccccc32)s1,-1.27%
11,CN1CCN(c2nsc(-c3cccnc3)c2C#N)CC1,0.916%
12,CCOC(=O)C1CCN(c2cc(C(=O)N3CCOCC3)nc(C)n2)CC1,-1.07%
13,Cc1nnc(Nc2cccc(C3CCCN(Cc4ncc[nH]4)C3)n2)s1 (configuration not stated),-5.5%
14,COCCN1C(=O)CO[C@H]2CN(Cc3ccccc3Cl)C[C@@H]21,-6.55%
15,CN(CC(=O)NCC(F)(F)F)C(=O)c1ccc(C(=O)OC(C)(C)C)cc1,0.68%
16,O=C(NCc1ccc(CN2CCCC2)cc1)NC1(CO)CCCC1,-63.4%
17,O=c1oc(-c2ccc(F)cc2)nn1CC1CCOC1 (configuration not stated),5.53%
18,CC(NC(=O)N1CCCN(CC(F)F)CC1)c1ccco1 (configuration not stated),-6.03%
19,O=C(NC1CCN(C2CC2)CC1)c1cc(Cl)ccc1-n1cnnn1,3.43%
20,Cc1noc(C)c1CN(C)Cc1csc(-c2ncccn2)n1,16.5%
21,Cc1nccn1-c1ccc(C(C)NCCC(C)C)cc1 (configuration not stated),15.9%
22,Cc1c(NC(C)C(C)C)cccc1C(=O)NCc1ccnn1C (configuration not stated),57.6%

row,Structure (SMILES),cytotoxicity at 10 µM
1,CCc1ccc(C2CCCCCN2C(=O)CNC(=O)C2CC2)o1 (configuration not stated),-7.25%
2,COc1ccc(CCN(C)CCS(=O)(=O)c2ccc(Cl)cc2)cc1OC,35.4%
3,Fc1ccc(CNCc2nnc3n2CC(C(F)(F)F)CC3)cc1 (configuration not stated),6.71%
4,CNS(=O)(=O)c1cccc(C(C)NCc2ccc(C)c(C)c2)c1 (configuration not stated),3.92%
5,CN(Cc1ccco1)Cc1ccccc1CNC(=O)c1cnccn1,17.1%
6,N#Cc1cc(NC(=O)c2ccncc2)ccc1N1CCC(O)CC1,7.48%
7,CN(C)CCN(Cc1ccc(C(F)(F)F)cc1)C(=O)c1cc[nH]n1,3.95%
8,NS(=O)(=O)N1CCc2ccc(NC(=O)CC(F)(F)F)cc21,6.15%
9,O=C(COc1cccc2c1CCC2=O)NCCc1cccs1,0.79%
10,Cc1cc(=O)n2ncnc2n1CC(O)c1ccccc1 (configuration not stated),-7.82%
11,CN1CCN(S(=O)(=O)c2cccc(C#N)c2)c2ccc(F)cc21,2.98%
12,OCc1cc2ccccc2nc1NC1CC=CC1,-56%
13,O=C1CCc2cc(S(=O)(=O)NC(=O)c3ccc4c(c3)COC4)ccc2N1,4.82%
14,Clc1cc(Cl)cc(OCCN2CCC(n3cncn3)CC2)c1,10.8%
15,CCC1CN(C)c2ccccc2CN1C(=O)Nc1ccccc1OC (configuration not stated),-1.87%
16,N#Cc1c(Cl)nsc1NCCCN1C(=O)COc2ccccc21,22.2%
17,C=C(C)COCCNC(=O)Nc1cccc(Cn2nc(C)nc2C)c1,7.64%
18,Cc1nn(C)c(Oc2cccc(F)c2)c1NC(=O)C1CCOCC1,-3.91%
19,CCN(CC)c1ccc(CNS(=O)(=O)C2CCOCC2)cc1F,-13.4%
20,O=C(Nc1ccc(N2CCCC2)nc1)N1CCc2ccccc2C1,-10.2%
21,CCOCC(=O)N1C[C@@H]2COC[C@]2(c2nc(C)no2)C1,-90.9%
22,COC1COC2(CCN(C(=O)c3ccccc3F)CC2)C1 (configuration not stated),-92.4%

row,Structure (SMILES),cytotoxicity at 10 µM
1,Cc1occc1C(=O)N1C[C@@H]2CCCO[C@@H]2[C@H](NC(=O)CC2CC2)C1,-102%
2,Cc1cccc(-c2nnn3c2COC(CNC(=O)N2CCCC2)C3)c1 (configuration not stated),-94.5%
3,CNC(=O)N1CC[C@@H]2CN(Cc3cccc(OC)c3)S(=O)(=O)[C@@H]2CC1,-108%
4,Cc1nc(C(=O)N2CC[C@@]3(C[C@@H](NS(C)(=O)=O)CCO3)C2)cs1,-66%
5,CO[C@@H]1CCN(Cc2cccs2)[C@H]1Cc1ccncc1,-73.4%
6,CCC(CC)CN1CCC2(CCCN(c3ncccn3)C2)C1 (configuration not stated),-83.5%
7,c1cc(CN2CCOCC3(CCNCC3)C2)ccn1,-71%
8,O=C(c1ccsc1)N1CCc2ncc(Cn3cncn3)n2CC1,-78%
9,COc1cc(C(=O)NCc2cc(N3CCOCC3)ncn2)ccn1,-10.8%
10,Cn1ncc(N2CCC(CNC3CC(c4ccccc4)C3)CC2)cc1=O (configuration not stated),-2.15%
11,NC(=O)c1ccc(-n2ccnc2-c2cccc(O)c2)cc1N1CCCC1,15.8%
12,CCc1nc(C)c(C(=O)N2C[C@@H](C(=O)O)[C@H](C3CC3)C2)s1,3.41%
13,CCN(Cc1ccncc1)C1CCCN(Cc2ccc(F)cc2Cl)C1 (configuration not stated),7.94%
14,Cn1ccnc1C1CCN(S(=O)(=O)c2ccc3[nH]c(=O)[nH]c3c2)CC1,4.82%
15,Cc1cc(CC(C)Nc2ncc(C)c(N(C)C)n2)[nH]n1 (configuration not stated),-7.85%
16,CCc1nc(CNc2nc3c(s2)c(C)nn3C)cs1,-72%
17,O=C(c1cc(=O)n(-c2ccccc2)[nH]1)N1CCOC(C(F)(F)F)C1 (configuration not stated),3.32%
18,C/C=C(\C)CN1C[C@H](NC(=O)CCOC)[C@@H](c2ccc(C)o2)C1,7.06%
19,Cc1c(C(C)NCC2CCCC2)cnn1-c1ccc(F)cc1F (configuration not stated),9%
20,CN(C)c1ccc(C(=O)NCCCc2ccccn2)cn1,-54%
21,Cc1csc2c(N3CCNC(C(=O)Nc4ccc(F)cc4)C3)ncnc12 (configuration not stated),12.7%
22,COc1cccc2c1OCC(NCc1cnn(-c3ccccc3)c1)C2 (configuration not stated),-0.517%

row,Structure (SMILES),cytotoxicity at 10 µM
1,COc1coc(CN2CCCC(CCc3ccc(F)c(F)c3)C2)cc1=O (configuration not stated),1.95%
2,CC(C)n1cc(C(=O)N2CCN(c3cccc(C(F)(F)F)c3)CC2)cn1,5.37%
3,CN(C)Cc1ccc(C(=O)N2CCCC(COc3ccc(F)cc3)C2)o1 (configuration not stated),-12.9%
4,CNC(=O)C(C)(C)NC(=O)c1cc(COc2ccccc2OC)[nH]n1,1.6%
5,Cn1ccnc1-c1cnn(CC(=O)Nc2ccnn2C)c1,-10.1%
6,CN1CCCCCC1C(=O)N1CCN(c2ccccc2C#N)CC1 (configuration not stated),-7.17%
7,CN(Cc1ccccc1Cl)C(C(=O)O)c1ccc(F)c(CO)c1 (configuration not stated),-46.4%
8,CCn1nc(C)c(CN2CCCC(c3ccc(C(=O)O)cc3)C2)c1C (configuration not stated),-8.56%
9,Cc1nccc(N[C@H]2CN(C(=O)CN3CCCC3=O)C[C@@H]2C(C)C)n1,-2.14%
10,CCSC(C)C(=O)N1CCC(c2nn(C)c(=O)n2-c2ccccc2)CC1 (configuration not stated),0.299%
11,CCc1cc(N2CCC(NC3CN4CCC3CC4)CC2)nc(N(C)C)n1 (configuration not stated),-2.12%
12,Cc1ccc(NC(=O)c2coc(C)n2)c(C)c1,-4.94%
13,COc1ncc(CN(CCN(C)C)Cc2ccc(C)s2)cn1,-50.3%
14,Cc1cccc(C(=O)Nc2ccc(OC3CCN(C)CC3)cc2)c1,-26.1%
15,CC(=O)N1CCCN(C(=O)c2ccc(=O)n(C)c2)c2ccccc21,-10.4%
16,CN1CCOC(CN(C(=O)CCc2cnn(C)c2)c2nccs2)C1 (configuration not stated),-10.2%
17,Nc1cc2c(nn1)CCN(C(=O)CCC1CCCCC1)C2,6.5%
18,CCc1nc(CC(=O)N2CCCCC2Cn2cccn2)cs1 (configuration not stated),-17.6%
19,CC(NC(=O)NCCCN(C)S(C)(=O)=O)c1ccc(Cl)cc1 (configuration not stated),-2.24%
20,O=C(c1ccc(Cl)o1)N1CCCC(c2cc(C(F)(F)F)[nH]n2)C1 (configuration not stated),2.14%
21,CNC(=O)C1CCN(C(=O)CCn2cccn2)CC1,-3.76%
22,Cc1noc(C)c1C(=O)NCc1ccnc(OCC(F)(F)F)c1,-0.421%

row,Structure (SMILES),cytotoxicity at 10 µM
1,Cn1nc(COc2cncnc2)c2c1CCN(Cc1ccco1)C2,9.64%
2,CC(C)C(=O)N1CCC2(CC1)COCCN2Cc1ccc(F)cc1,-60.9%
3,Fc1cnc(N2C[C@@H]3C[C@@H](c4nc(C5CC5)cs4)O[C@@H]3C2)nc1,22.8%
4,O=C(NCc1cnc2n1CCN(Cc1ccoc1)C2)c1ccno1,-93%
5,CN(Cc1ccco1)C[C@H]1OC[C@@H]2CCN(Cc3ccsc3)C[C@@H]21,-3.2%
6,CCOC1COC2(CCN(C(=O)c3cccc(C)n3)CC2)C1 (configuration not stated),6.24%
7,COc1cccc([C@H]2CN(C(C)=O)[C@@H]3CCN(Cc4ccsc4)C[C@H]23)c1,-9.19%
8,CCn1cc2c(n1)CN(Cc1cnn(C)c1)CC2COCC1CC1 (configuration not stated),-80.4%
9,COc1ccc(CNc2c(C)nn(C(C)C)c2C)cc1OC,-38.5%
10,CC1CCN(C(=O)[C@@H]2CC[C@@H]3[C@@H](CCN3c3ncc(F)cn3)O2)CC1,-0.359%
11,Cc1cccc(CO[C@@H]2CO[C@@]3(CCN(S(=O)(=O)N(C)C)C3)C2)n1,4.14%
12,CN(C)CCNC(=O)c1cc(-c2cnc(N3CCCC3)nc2)cn1C,15.7%
13,CCn1nnc2c1C(COCCN(C)C)CN(Cc1ccco1)C2 (configuration not stated),1.86%
14,c1cc(CN2CCO[C@H]3[C@H](OCC4CCCC4)CC[C@@H]32)ccn1,13.9%
15,c1cncc(N2CCCC3(CN(Cc4cccs4)CCO3)C2)c1 (configuration not stated),11.5%
16,CN(C)C1CCN(C(=O)c2cc(-c3ccn(C)n3)n3ccccc23)CC1,-117%
17,CCc1ncc(CN2C[C@@H]3CC[C@H]2CN(C(=O)C2CCC2)C3)cn1,4.96%
18,O=C(Nc1cccnc1)[C@H]1C[C@H]2CN(Cc3ccc(F)cc3)C[C@@H]1O2,-82.9%
19,O=S(=O)(c1cccc(F)c1)N1C[C@H]2CC[C@@H](C1)N(Cc1ccccc1)C2,-3.03%
